An excerpt weighted towards active compounds, which were near 2.6% of everything screened.
SENP8 block-1: inhibitors of human SENP8 protease. inhibition, % at 20 µM. actives 0.64% (n = 360,000). recombinant SENP8, Nedd8 substrate fluorescence. Q96LD8. AID 602440; in the data active = inhibition mostly above about 40%, no sharp cut-off; inactive = mostly below about 27%
SENP1 FRET inh: blocks the human SENP1 SUMO protease catalytic domain; Q9P0U3; recombinant SENP1 catalytic domain, CyPet-SUMO1-YPet FRET cleavage; inhibition, % at 10 µM; actives 0.21% (n = 360,000); AID 624204;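 active = inhibition at least 30% at 10 µM, raw YFP signal under a set limit, fluorescence ratio 0.5 to 1.5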;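 note: 0% = enzyme with DMSO and 100% = no enzyme wells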
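Test system: recombinant human SENP1 catalytic domain, His6-tagged / Medium: pH 8 Tris buffer with EDTA, NaCl, BME, BSA, NP40, catalase / Also added: SUMO1 FRET substrate flanked by Cypet and Ypet, 25 nM / Times: 50 min reaction at room temperature / Signal: FRET, CFP and YFP emission / Control set: no-enzyme low control and enzyme-plus-DMSO high control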
Platelet DG rel: modulates dense granule release in human platelets; human platelet-rich plasma, SFLLRN dense granule ATP release, luminescence; AID 1663; actives 0.22% (n = 300,000); inhibition, %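 (compounds screened at 7.5 µM in platelet-rich plasma)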;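 active = mean replicate score, as percent of positive control, at or above 50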
SENP7 inh: SENP7 protease inhibition | recombinant SENP7, Z-RLRGG-aminoluciferin luminescence, 40 min | inhibition, % at 5 µM | actives 1.5% (n = 330,000);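 active = inhibition above about 50% at the single test dose, limit read from the data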;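 note: plate controls were DMSO with enzyme for no effect and no enzyme buffer wells for full effect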
SENP6 block: inhibitors of human SENP6 protease. Q9GZR1. inhibition, % at 10 µM. actives 1.8% (n = 330,000). Recombinant SENP6 catalytic domain, aminoluciferin luminescence. AID 2599;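 active = inhibition above about 50% at the single tested dose, limit read from the data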;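 note: plate controls were DMSO wells with enzyme for no effect and DMSO wells lacking enzyme for full effect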
Target sequence (Q9GZR1 628-1112 limits assumed): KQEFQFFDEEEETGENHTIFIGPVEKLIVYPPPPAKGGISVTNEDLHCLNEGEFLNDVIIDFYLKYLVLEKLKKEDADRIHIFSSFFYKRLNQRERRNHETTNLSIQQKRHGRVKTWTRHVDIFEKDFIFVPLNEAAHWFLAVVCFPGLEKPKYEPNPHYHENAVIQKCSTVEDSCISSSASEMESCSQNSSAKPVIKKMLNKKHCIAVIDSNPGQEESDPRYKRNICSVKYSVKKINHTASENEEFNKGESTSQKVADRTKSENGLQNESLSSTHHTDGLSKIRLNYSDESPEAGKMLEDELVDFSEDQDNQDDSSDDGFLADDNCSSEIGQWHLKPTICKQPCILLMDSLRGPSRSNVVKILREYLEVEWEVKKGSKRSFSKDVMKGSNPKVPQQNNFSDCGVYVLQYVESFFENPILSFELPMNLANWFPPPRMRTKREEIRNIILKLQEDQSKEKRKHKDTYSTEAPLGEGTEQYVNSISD
SENP8 block-2: blocks the human protease SENP8. Q96LD8. purified SENP8, Z-RLRGG-aminoluciferin cleavage, luminescence. inhibition, % at 10 µM. actives 1.2% (n = 330,000). AID 2540; in the data active = inhibition above about 50%
SENP8 confirm: human SENP8 inhibition, confirmed | shares compounds with SENP7 inh | AID 488912 | Recombinant SENP8, Z-RLRGG-aminoluciferin luminescence, 60 min | actives 40% (n = 6,200) | inhibition, % at 12.5 µM;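 active = mean inhibition across replicates above about 50%, limit read from the data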
SENP6 confirm: confirmation of human SENP6 protease inhibitors | recombinant SENP6, Z-RLRGG-aminoluciferin luminescence | shares compounds with SENP7 inh | actives 58% (n = 6,200) | inhibition, % at 12.5 µM
SENP7 confirm: confirmation of human SENP7 protease inhibitors | AID 488917 | inhibition, % at 12.5 µM | shares compounds with SENP7 inh | actives 69% (n = 6,200) | recombinant SENP7, Z-RLRGG-aminoluciferin luminescence, 40 min
Casp3 select: caspase-3 inhibition (SENP selectivity assay) | shares compounds with SENP7 inh | purified caspase-3, Z-DEVD-aminoluciferin luminescence, 60 min | inhibition, % at 12.5 µM | actives 60% (n = 6,200);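 active = mean inhibition above about 50%, limit read from the data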;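 note: plate controls were enzyme with DMSO for no effect and wells without caspase-3 for full effect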
Target sequence (P42574 28-227 limits assumed): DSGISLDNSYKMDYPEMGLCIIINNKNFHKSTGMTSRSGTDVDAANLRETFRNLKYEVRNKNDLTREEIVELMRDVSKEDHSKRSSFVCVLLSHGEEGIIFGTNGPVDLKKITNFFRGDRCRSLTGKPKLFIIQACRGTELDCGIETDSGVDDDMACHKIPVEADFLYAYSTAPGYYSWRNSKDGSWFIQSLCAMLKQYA
SENP luc ctr: counter-screen for SENP inhibitors: luminescence interference; shares compounds with SENP7 inh; Pre-incubated SENP8/Z-RLRGG-aminoluciferin, luciferase luminescence interference; inhibition, % at 12.5 µM; actives 39% (n = 6,200); AID 488919;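 active = mean inhibition above about 50% when retested at one dose, limit read from the data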;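 note: plate controls were DMSO wells with completed reaction for no effect and substrate without enzyme for full effect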
The depositor's hits bear a star.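 Rule for the calls, unless noted: active = mean inhibition above about 50% in the one-dose retest (limit read from the data); inactive = the rest.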

For Cc1ccc(C(=O)Nc2ccc3ccccc3c2)cc1 the results were SENP8 block-1 8.1, SENP1 FRET inh 1.7, Platelet DG rel 19.4, SENP7 inh 97.2*, SENP6 block 91.4*, SENP8 block-2 87.4*, SENP8 confirm 12.9, SENP6 confirm 51.3*, SENP7 confirm 100.6*, Casp3 select 89.0* and SENP luc ctr 34.9.
For CC(=O)c1ccc(NC(=O)c2cnn3ccccc23)cc1 the results were SENP8 block-1 -20.4, SENP1 FRET inh 1.8, Platelet DG rel 27.4, SENP7 inh 37.1, SENP6 block 56.1*, SENP8 block-2 26.9, SENP8 confirm 32.9, SENP6 confirm 32.4, SENP7 confirm 73.4*, Casp3 select 72.7* and SENP luc ctr 59.6*.
`COc1cc(/C=N/NC(=O)c2cncc(Br)c2)cc([N+](=O)[O-])c1O` gave SENP8 block-1 27.8, SENP1 FRET inh -32.2, Platelet DG rel -2.2, SENP7 inh 71.7*, SENP6 block 82.6*, SENP8 block-2 66.4*, SENP8 confirm 83.5*, SENP6 confirm 79.6*, SENP7 confirm 96.2*, Casp3 select 83.7* and SENP luc ctr 60.8*.
For COc1cc(C=C2C(=O)c3ccccc3C2=O)ccc1O the results were SENP8 block-1 18.0, SENP1 FRET inh 2.5, Platelet DG rel 35.2, SENP7 inh 93.7*, SENP6 block -9.6, SENP8 block-2 93.3*, SENP8 confirm 13.1, SENP6 confirm 90.6*, SENP7 confirm 97.3*, Casp3 select 79.8* and SENP luc ctr 60.8*.
For Cn1cccc1C(=O)OCC(=O)Nc1ccc2c(c1)OCO2 the results were SENP8 block-1 23.5, SENP1 FRET inh 0.4, Platelet DG rel -3.7, SENP7 inh -1.6, SENP6 block 9.6 and SENP8 block-2 -2.4.
For CCOc1ccccc1C(=O)Nc1cccc(-c2ccc(N3CCOCC3)nn2)c1 the results were SENP8 block-1 -15.4, SENP1 FRET inh -1.4, Platelet DG rel 2.9, SENP7 inh 70.2*, SENP6 block 78.3*, SENP8 block-2 55.4*, SENP8 confirm 23.8, SENP6 confirm 67.8*, SENP7 confirm 89.2*, Casp3 select 62.7* and SENP luc ctr 16.9.
`Oc1ccccc1/C=N/Nc1cccc2cccnc12` gave SENP8 block-1 -60.7, SENP1 FRET inh -66.5, Platelet DG rel 9.0, SENP7 inh 88.2*, SENP6 block 92.3*, SENP8 block-2 86.5*, SENP8 confirm 92.2*, SENP6 confirm 96.1*, SENP7 confirm 101.4*, Casp3 select 79.9* and SENP luc ctr 43.0.
`[O-]c1c[n+](-c2ccc(-[n+]3cc([O-])on3)cc2)no1` gave SENP8 block-1 -1.7, SENP1 FRET inh 0.0, Platelet DG rel -3.3, SENP7 inh 0.2, SENP6 block 5.2 and SENP8 block-2 1.8.
Screening COc1ccc(C(=O)/C=C/c2ccc(O)cc2)cc1 returned SENP8 block-1 -61.5, SENP1 FRET inh 1.0, Platelet DG rel 32.7, SENP7 inh 62.0*, SENP6 block 48.3, SENP8 block-2 51.0*, SENP8 confirm 8.7, SENP6 confirm 56.6*, SENP7 confirm 76.4*, Casp3 select 10.7 and SENP luc ctr 89.4*.
For Cc1[nH]n(-c2ccccc2)c(=O)c1N=Nc1ccc(C(N)=O)cc1 the results were SENP8 block-1 22.4, SENP1 FRET inh 4.3, Platelet DG rel 11.2, SENP7 inh 7.2, SENP6 block -0.3 and SENP8 block-2 0.4.
For Cc1cc(C(=O)Nc2nnc(C(F)(F)F)s2)cs1 the results were SENP8 block-1 -15.1, SENP1 FRET inh 0.8, Platelet DG rel 0.4, SENP7 inh 57.6*, SENP6 block 76.2*, SENP8 block-2 65.1*, SENP8 confirm 65.6*, SENP6 confirm 68.2*, SENP7 confirm 86.5*, Casp3 select 84.2* and SENP luc ctr 35.9.
Screening COCc1cc(C)nc(NC2CC(C)(C)NC(C)(C)C2)c1C#N returned SENP8 block-1 -264.2, SENP1 FRET inh -2.0, Platelet DG rel 0.9, SENP7 inh 2.4, SENP6 block 9.2 and SENP8 block-2 4.0.
For COc1ccc2[nH]c3c(NCCCOC(C)C)ncnc3c2c1 the results were SENP8 block-1 -266.6, SENP1 FRET inh -3.2, Platelet DG rel 20.5, SENP7 inh 95.8*, SENP6 block 93.1*, SENP8 block-2 90.1*, SENP8 confirm 90.1*, SENP6 confirm 93.1*, SENP7 confirm 101.2*, Casp3 select 96.3* and SENP luc ctr 93.2*.
C/C(=N\OC(=O)c1ccccc1F)c1nccs1 was read as SENP8 block-1 15.6, SENP1 FRET inh 0.5, Platelet DG rel -1.4, SENP7 inh 78.8*, SENP6 block 79.4*, SENP8 block-2 -5.7, SENP8 confirm 60.1*, SENP6 confirm 52.9*, SENP7 confirm 91.6*, Casp3 select 5.9 and SENP luc ctr 33.3.
Screening OC(c1ccccc1)c1nc(-c2cc3ccccc3o2)cs1 (stereo not given) returned SENP8 block-1 -13.5 and SENP1 FRET inh 1.2.
For CCOC(=O)c1c(C)nc2c3ccccc3ccn12 the results were SENP8 block-1 -0.5, SENP1 FRET inh 2.3, Platelet DG rel -0.3, SENP7 inh 77.9*, SENP6 block 74.4*, SENP8 block-2 52.7*, SENP8 confirm 62.8*, SENP6 confirm 59.6*, SENP7 confirm 89.2*, Casp3 select 74.5* and SENP luc ctr 64.9*.
For COc1cc(/C=C(\C#N)c2nc3ccccc3[nH]2)cc(OC)c1O the results were SENP8 block-1 -217.9, SENP1 FRET inh -25.6 and Platelet DG rel 1.5.
COc1ccc(/C=C2\N=C(C)OC2=O)cc1[N+](=O)[O-] was read as SENP8 block-1 14.7, SENP1 FRET inh -1.0, Platelet DG rel -4.8, SENP7 inh -5.4, SENP6 block -10.3 and SENP8 block-2 -2.4.
`O=C(Nc1ccc(OCc2ccccc2)cc1)Nc1nnc([C@H]2C[C@H](O)[C@@H](CO)O2)s1` gave SENP8 block-1 11.3 and SENP1 FRET inh 0.4.
